# System: NIH3T3
# Assay: Cytotoxicity against mouse 3T3 cells assessed as cell viability measured after 48 hrs by MTT assay
# Assay type: cell-based
# Details: nih3t3, 48 h
# How it was run: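 3T3 fibroblasts in DMEM with 10% FBS and penicillin-streptomycin, seeded at 10^4 cells/well 24 h prior. Exposed 48 h to two-fold serial dilutions from a 100 mg/mL DMSO stock. MTT (5 mg/mL in PBS) added for 1.5 h, formazan dissolved in DMSO, read at 530 nm. Duplicate runs on different days. Value interpolated between DMSO (100%) and cycloheximide (0%) controls.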
row,Compound,LC50 [µM]
1,COc1ccc(C(C)=O)cc1S(=O)(=O)Nc1c(N)nc(SC)[nH]c1=O,> 1600
2,COc1ccc(C(=O)/C=C/c2ccccc2)cc1S(N)(=O)=O,7.7
3,COc1ccc(C(=O)/C=C/c2ccccc2)cc1S(=O)(=O)Nc1c(N)nc(SC)[nH]c1=O,17
4,COc1ccc(C(=O)/C=C/c2ccc3c(c2)OCO3)cc1S(N)(=O)=O,132
5,COc1ccc(C(=O)/C=C/c2cc(OC)c(OC)c(OC)c2)cc1S(N)(=O)=O,2.4
6,C[C@@H]1C[C@@H]([C@H](O)CC2CC(=O)NC(=O)C2)C(=O)[C@@H](C)C1 [CYCLOHEXIMIDE],< 2.2
7,COc1ccc(/C=C/C(=O)c2ccc(OC)c(S(N)(=O)=O)c2)cc1,96
8,COc1ccc(C(=O)/C=C/c2cc(OC)c(OC)c(OC)c2)cc1S(=O)(=O)Nc1c(N)nc(SC)[nH]c1=O,2.1
9,COc1ccc(C(=O)/C=C/c2ccc(C)cc2)cc1S(=O)(=O)Nc1c(N)nc(SC)[nH]c1=O,7.2
10,COc1ccc(C(=O)/C=C/c2ccc3c(c2)OCO3)cc1S(=O)(=O)Nc1c(N)nc(SC)[nH]c1=O,7.1
11,COc1ccc(/C=C/C(=O)c2ccc(OC)c(S(=O)(=O)Nc3c(N)nc(SC)[nH]c3=O)c2)cc1,6.5
12,COc1ccc(C(C)=O)cc1S(N)(=O)=O,> 2700
13,COc1ccc(C(=O)/C=C/c2ccc(C)cc2)cc1S(N)(=O)=O,4.3

# System: Mycolicibacterium smegmatis
# Assay: Antibacterial activity against Mycobacterium smegmatis MC2 155 measured after 48 hrs by agar dilution SPOTi assay
# Assay type: functional
# Details: MC2 155, 48 h
# How it was run: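 SPOTi agar dilution on Middlebrook 7H10 without OADC. Cells were passaged in Middlebrook 7H9 and then spotted. Compounds were tested at 100, 50, 20, 10 and 5 mg/L, with kanamycin as positive control. Plates were incubated 48 h at 37°C. MIC was taken as the lowest concentration with no visible growth.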
row,Compound,MIC [µM]
1,COc1ccc(C(C)=O)cc1S(=O)(=O)Nc1c(N)nc(SC)[nH]c1=O,> 175
2,COc1ccc(C(=O)/C=C/c2ccccc2)cc1S(N)(=O)=O,> 175
3,COc1ccc(C(=O)/C=C/c2ccccc2)cc1S(=O)(=O)Nc1c(N)nc(SC)[nH]c1=O,> 175
4,COc1ccc(C(=O)/C=C/c2ccc3c(c2)OCO3)cc1S(N)(=O)=O,> 175
5,COc1ccc(C(=O)/C=C/c2cc(OC)c(OC)c(OC)c2)cc1S(N)(=O)=O,> 175
6,COc1ccc(/C=C/C(=O)c2ccc(OC)c(S(N)(=O)=O)c2)cc1,> 175
7,COc1ccc(C(=O)/C=C/c2cc(OC)c(OC)c(OC)c2)cc1S(=O)(=O)Nc1c(N)nc(SC)[nH]c1=O,> 175
8,COc1ccc(C(=O)/C=C/c2ccc(C)cc2)cc1S(=O)(=O)Nc1c(N)nc(SC)[nH]c1=O,> 175
9,COc1ccc(C(=O)/C=C/c2ccc3c(c2)OCO3)cc1S(=O)(=O)Nc1c(N)nc(SC)[nH]c1=O,> 175
10,COc1ccc(/C=C/C(=O)c2ccc(OC)c(S(=O)(=O)Nc3c(N)nc(SC)[nH]c3=O)c2)cc1,> 175
11,COc1ccc(C(C)=O)cc1S(N)(=O)=O,> 175
12,COc1ccc(C(=O)/C=C/c2ccc(C)cc2)cc1S(N)(=O)=O,> 175

# System: SR
# Assay: Anticancer activity against human SR cells assessed as tumour cell growth at 10 uM after 48 hrs by SRB assay relative to control
# Assay type: functional
# Details: not given
# How it was run: (§1)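 NCI 60-line primary screen at a single 10 μM dose in RPMI-1640 with 5% FBS and 2 mM L-glutamine. Cells were preincubated 24 h at 37 °C in 5% CO₂, with time-zero plates fixed with TCA. Compounds (DMSO, diluted in gentamicin medium) were incubated 48 h, then cells TCA-fixed and stained with 0.4% SRB (A515). Growth percent was derived from time-zero, control and treated absorbances.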
row,Compound,Activity [%]
1,COc1ccc(/C=C/C(=O)c2ccc(OC)c(S(N)(=O)=O)c2)cc1,28.1

# System: K562
# Assay: Anticancer activity against human K562 cells assessed as tumour cell growth at 10 uM after 48 hrs by SRB assay relative to control
# Assay type: functional
# Details: not given
# How it was run: as §1
row,Compound,Activity [%]
1,COc1ccc(C(=O)/C=C/c2ccccc2)cc1S(N)(=O)=O,7.9
2,COc1ccc(C(=O)/C=C/c2ccccc2)cc1S(=O)(=O)Nc1c(N)nc(SC)[nH]c1=O,35.63
3,COc1ccc(C(=O)/C=C/c2ccc3c(c2)OCO3)cc1S(N)(=O)=O,44.59
4,COc1ccc(/C=C/C(=O)c2ccc(OC)c(S(N)(=O)=O)c2)cc1,38.78
5,COc1ccc(C(=O)/C=C/c2ccc(C)cc2)cc1S(=O)(=O)Nc1c(N)nc(SC)[nH]c1=O,38.79
6,COc1ccc(C(=O)/C=C/c2ccc3c(c2)OCO3)cc1S(=O)(=O)Nc1c(N)nc(SC)[nH]c1=O,53.79
7,COc1ccc(/C=C/C(=O)c2ccc(OC)c(S(=O)(=O)Nc3c(N)nc(SC)[nH]c3=O)c2)cc1,54.26
8,COc1ccc(C(=O)/C=C/c2ccc(C)cc2)cc1S(N)(=O)=O,3.04

# System: M14
# Assay: Anticancer activity against human M14 cells assessed as tumour cell growth at 10 uM after 48 hrs by SRB assay relative to control
# Assay type: functional
# Details: not given
# How it was run: as §1
row,Compound,Activity [%]
1,COc1ccc(C(C)=O)cc1S(=O)(=O)Nc1c(N)nc(SC)[nH]c1=O,94.85

# System: HCT-116
# Assay: Anticancer activity against human HCT116 cells assessed as tumour cell growth at 10 uM after 48 hrs by SRB assay relative to control
# Assay type: functional
# Details: not given
# How it was run: as §1
row,Compound,Activity [%]
1,COc1ccc(C(=O)/C=C/c2ccccc2)cc1S(=O)(=O)Nc1c(N)nc(SC)[nH]c1=O,35.18
2,COc1ccc(C(=O)/C=C/c2ccc3c(c2)OCO3)cc1S(N)(=O)=O,19.22
3,COc1ccc(C(=O)/C=C/c2ccc(C)cc2)cc1S(=O)(=O)Nc1c(N)nc(SC)[nH]c1=O,10.78
4,COc1ccc(C(=O)/C=C/c2ccc3c(c2)OCO3)cc1S(=O)(=O)Nc1c(N)nc(SC)[nH]c1=O,18.36
5,COc1ccc(/C=C/C(=O)c2ccc(OC)c(S(=O)(=O)Nc3c(N)nc(SC)[nH]c3=O)c2)cc1,24.01

# System: HL-60
# Assay: Anticancer activity against human HL60 cells assessed as tumour cell growth at 10 uM after 48 hrs by SRB assay relative to control
# Assay type: functional
# Details: not given
# How it was run: as §1
row,Compound,Activity [%]
1,COc1ccc(C(C)=O)cc1S(N)(=O)=O,74.74

# System: Mycobacterium tuberculosis
# Assay: Antitubercular activity against Mycobacterium tuberculosis H37Rv ATCC27294 measured after 2-3 weeks by agar dilution SPOTi assay
# Assay type: functional
# Details: H37Rv ATCC 27294
# How it was run: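 Agar dilution SPOTi on Middlebrook 7H10 with 0.5% glycerol and 10% OADC. Final compound levels 50, 20, 10, 5, 2 mg/L, added from DMSO dilutions. 2 µL of a 10^6 CFU/mL inoculum from a 4-week Löwenstein-Jensen culture spotted per well, incubated 2-3 weeks at 37°C. MIC is the lowest concentration with no visible growth. Repeated on a separate day; isoniazid was the reference.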
row,Compound,MIC [µM]
1,COc1ccc(C(C)=O)cc1S(=O)(=O)Nc1c(N)nc(SC)[nH]c1=O,> 130
2,COc1ccc(C(=O)/C=C/c2ccccc2)cc1S(N)(=O)=O,16
3,COc1ccc(C(=O)/C=C/c2ccccc2)cc1S(=O)(=O)Nc1c(N)nc(SC)[nH]c1=O,42
4,COc1ccc(C(=O)/C=C/c2ccc3c(c2)OCO3)cc1S(N)(=O)=O,> 138
5,COc1ccc(C(=O)/C=C/c2cc(OC)c(OC)c(OC)c2)cc1S(N)(=O)=O,> 123
6,COc1ccc(/C=C/C(=O)c2ccc(OC)c(S(N)(=O)=O)c2)cc1,> 144
7,COc1ccc(C(=O)/C=C/c2cc(OC)c(OC)c(OC)c2)cc1S(=O)(=O)Nc1c(N)nc(SC)[nH]c1=O,> 89
8,COc1ccc(C(=O)/C=C/c2ccc(C)cc2)cc1S(=O)(=O)Nc1c(N)nc(SC)[nH]c1=O,41
9,COc1ccc(C(=O)/C=C/c2ccc3c(c2)OCO3)cc1S(=O)(=O)Nc1c(N)nc(SC)[nH]c1=O,> 97
10,COc1ccc(/C=C/C(=O)c2ccc(OC)c(S(=O)(=O)Nc3c(N)nc(SC)[nH]c3=O)c2)cc1,> 100
11,COc1ccc(C(C)=O)cc1S(N)(=O)=O,> 218
12,NNC(=O)c1ccncc1 [ISONIAZID],0.36
13,COc1ccc(C(=O)/C=C/c2ccc(C)cc2)cc1S(N)(=O)=O,30

# System: Staphylococcus aureus
# Assay: Antibacterial activity against Staphylococcus aureus measured every 120 mins for 36 hrs by LB broth two-fold serial dilution method
# Assay type: functional
# Details: not given
# How it was run: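 Panel of 12 laboratory and clinical S. aureus strains with varied drug-susceptibility patterns. Compounds were two-fold serially diluted in LB broth from a maximum of 32 mg/L. Growth was followed by OD600 every 120 min for 36 h. Vancomycin was the positive control, and runs were in duplicate.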
row,Compound,MIC [µM]
1,COc1ccc(C(C)=O)cc1S(=O)(=O)Nc1c(N)nc(SC)[nH]c1=O,> 57
2,COc1ccc(C(=O)/C=C/c2ccccc2)cc1S(N)(=O)=O,> 57
3,COc1ccc(C(=O)/C=C/c2ccccc2)cc1S(=O)(=O)Nc1c(N)nc(SC)[nH]c1=O,> 57
4,COc1ccc(C(=O)/C=C/c2ccc3c(c2)OCO3)cc1S(N)(=O)=O,> 57
5,COc1ccc(C(=O)/C=C/c2cc(OC)c(OC)c(OC)c2)cc1S(N)(=O)=O,> 57
6,COc1ccc(/C=C/C(=O)c2ccc(OC)c(S(N)(=O)=O)c2)cc1,> 57
7,COc1ccc(C(=O)/C=C/c2cc(OC)c(OC)c(OC)c2)cc1S(=O)(=O)Nc1c(N)nc(SC)[nH]c1=O,> 57
8,COc1ccc(C(=O)/C=C/c2ccc(C)cc2)cc1S(=O)(=O)Nc1c(N)nc(SC)[nH]c1=O,> 57
9,COc1ccc(C(=O)/C=C/c2ccc3c(c2)OCO3)cc1S(=O)(=O)Nc1c(N)nc(SC)[nH]c1=O,> 57
10,COc1ccc(/C=C/C(=O)c2ccc(OC)c(S(=O)(=O)Nc3c(N)nc(SC)[nH]c3=O)c2)cc1,> 57
11,COc1ccc(C(C)=O)cc1S(N)(=O)=O,> 57
12,COc1ccc(C(=O)/C=C/c2ccc(C)cc2)cc1S(N)(=O)=O,> 57

# System: not listed separately
# Assay: Selectivity index, ratio of LC50 for mouse 3T3 cells to MIC for Mycobacterium tuberculosis H37Rv ATCC27294
# Assay type: toxicity
# Details: read-out: Selectivity Index
row,Compound,selectivity ratio
1,COc1ccc(C(=O)/C=C/c2ccccc2)cc1S(N)(=O)=O,0.48
2,COc1ccc(C(=O)/C=C/c2ccccc2)cc1S(=O)(=O)Nc1c(N)nc(SC)[nH]c1=O,0.4
3,COc1ccc(C(=O)/C=C/c2ccc(C)cc2)cc1S(=O)(=O)Nc1c(N)nc(SC)[nH]c1=O,0.18
4,COc1ccc(C(=O)/C=C/c2ccc(C)cc2)cc1S(N)(=O)=O,0.14

# Reference: ChEMBL document CHEMBL4393705, “New chalcone-sulfonamide hybrids exhibiting anticancer and antituberculosis activity” (Eur J Med Chem, 2019)
